For one molecule, Activity, T1/2 and IC50 results are on record in ChEMBL document CHEMBL4371044, “Celastrol Promotes Weight Loss in Diet-Induced Obesity by Inhibiting the Protein Tyrosine Phosphatases PTP1B and TCPTP in the Hypothalamus” (J Med Chem, 2018).

Assay [1] has as its system Mus musculus. The assay is described as follows: Antiobesity activity in high fat diet-induced obese Ptpn1fl/fl/Ptpn2fl/fl null C57BL/6 mouse assessed as reduction in body weight at 100 ug/kg, ip for 10 consecutive days. Format: functional, organism-based. Summed up:
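Male Ptpn1fl/fl, Ptpn2fl/fl or double-floxed mice: chow 8 weeks, then high-fat diet (45% energy from fat) 12 weeks. Bilateral intra-ARC stereotaxic injection of rAAV-CMV-Cre-GFP or rAAV-CMV-GFP, 100 nL/side. After 2 weeks recovery, vehicle or 100 μg/kg ip daily at 6 pm for 10 days; body weight tracked; two-way repeated-measures ANOVA with Tukey test; means ± SEM.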

Assay [2] concerns the target T1, Tyrosine-protein phosphatase non-receptor type 1 (Homo sapiens) (UniProt P18031).
T1 sequence (whole entry): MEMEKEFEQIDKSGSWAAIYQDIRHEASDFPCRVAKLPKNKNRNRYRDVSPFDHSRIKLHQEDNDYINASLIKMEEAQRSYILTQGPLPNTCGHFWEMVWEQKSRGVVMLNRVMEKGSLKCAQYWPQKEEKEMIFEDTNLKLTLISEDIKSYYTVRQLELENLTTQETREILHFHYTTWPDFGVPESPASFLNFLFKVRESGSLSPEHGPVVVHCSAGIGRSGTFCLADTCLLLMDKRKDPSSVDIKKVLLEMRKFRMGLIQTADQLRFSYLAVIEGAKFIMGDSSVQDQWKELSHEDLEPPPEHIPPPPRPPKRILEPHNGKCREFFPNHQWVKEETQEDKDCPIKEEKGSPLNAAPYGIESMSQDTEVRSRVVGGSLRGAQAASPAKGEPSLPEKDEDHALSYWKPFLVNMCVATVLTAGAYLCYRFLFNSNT
The assay is described as follows: Binding affinity to human N-terminal His6-tagged PTP1B catalytic domain (1 to 298 residues) expressed in Escherichia coli strain Rosetta2 (DE3) assessed as association half life using DiFMUP as substrate preincubated for 10 mins followed by substrate addition measured for 10 mins fluorescence assay.

Assay [3] concerns the target T2, Tyrosine-protein phosphatase non-receptor type 11 (Homo sapiens, UniProt Q06124).
T2 sequence (Q06124 whole entry): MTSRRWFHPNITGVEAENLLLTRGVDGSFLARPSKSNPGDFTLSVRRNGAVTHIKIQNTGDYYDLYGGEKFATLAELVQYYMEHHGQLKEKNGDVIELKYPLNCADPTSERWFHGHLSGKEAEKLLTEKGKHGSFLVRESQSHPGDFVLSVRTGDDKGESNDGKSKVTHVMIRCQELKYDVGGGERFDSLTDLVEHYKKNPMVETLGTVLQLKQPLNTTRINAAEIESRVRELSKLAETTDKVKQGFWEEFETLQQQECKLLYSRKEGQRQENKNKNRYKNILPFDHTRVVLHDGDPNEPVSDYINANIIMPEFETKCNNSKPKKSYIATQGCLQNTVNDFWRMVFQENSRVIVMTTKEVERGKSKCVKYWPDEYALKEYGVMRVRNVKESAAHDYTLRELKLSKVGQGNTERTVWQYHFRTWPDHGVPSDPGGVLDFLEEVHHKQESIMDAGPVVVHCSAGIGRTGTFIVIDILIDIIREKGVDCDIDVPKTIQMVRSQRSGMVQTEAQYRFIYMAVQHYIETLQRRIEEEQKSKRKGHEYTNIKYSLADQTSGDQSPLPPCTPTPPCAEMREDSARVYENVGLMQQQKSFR
The assay is described as follows: Inhibition of human SHP2 (246 to 527 residues) expressed in Escherichia coli strain BL21(DE3) using DiFMUP as substrate preincubated for 10 mins followed by substrate addition and measured after 10 mins by fluorescence assay. In outline: (§1)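 Selectivity panel on enzymes expressed in E. coli BL21(DE3), purified by nickel affinity then size exclusion. DiFMUP fluorescence assay run as for PTP1B/TCPTP, with per-enzyme conditions in a supplementary table; nonlinear regression for IC50; three independent experiments.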

The target of assay [4] is T3, Receptor-type tyrosine-protein phosphatase eta (Homo sapiens, UniProt Q12913).
T3 sequence (Q12913 whole entry): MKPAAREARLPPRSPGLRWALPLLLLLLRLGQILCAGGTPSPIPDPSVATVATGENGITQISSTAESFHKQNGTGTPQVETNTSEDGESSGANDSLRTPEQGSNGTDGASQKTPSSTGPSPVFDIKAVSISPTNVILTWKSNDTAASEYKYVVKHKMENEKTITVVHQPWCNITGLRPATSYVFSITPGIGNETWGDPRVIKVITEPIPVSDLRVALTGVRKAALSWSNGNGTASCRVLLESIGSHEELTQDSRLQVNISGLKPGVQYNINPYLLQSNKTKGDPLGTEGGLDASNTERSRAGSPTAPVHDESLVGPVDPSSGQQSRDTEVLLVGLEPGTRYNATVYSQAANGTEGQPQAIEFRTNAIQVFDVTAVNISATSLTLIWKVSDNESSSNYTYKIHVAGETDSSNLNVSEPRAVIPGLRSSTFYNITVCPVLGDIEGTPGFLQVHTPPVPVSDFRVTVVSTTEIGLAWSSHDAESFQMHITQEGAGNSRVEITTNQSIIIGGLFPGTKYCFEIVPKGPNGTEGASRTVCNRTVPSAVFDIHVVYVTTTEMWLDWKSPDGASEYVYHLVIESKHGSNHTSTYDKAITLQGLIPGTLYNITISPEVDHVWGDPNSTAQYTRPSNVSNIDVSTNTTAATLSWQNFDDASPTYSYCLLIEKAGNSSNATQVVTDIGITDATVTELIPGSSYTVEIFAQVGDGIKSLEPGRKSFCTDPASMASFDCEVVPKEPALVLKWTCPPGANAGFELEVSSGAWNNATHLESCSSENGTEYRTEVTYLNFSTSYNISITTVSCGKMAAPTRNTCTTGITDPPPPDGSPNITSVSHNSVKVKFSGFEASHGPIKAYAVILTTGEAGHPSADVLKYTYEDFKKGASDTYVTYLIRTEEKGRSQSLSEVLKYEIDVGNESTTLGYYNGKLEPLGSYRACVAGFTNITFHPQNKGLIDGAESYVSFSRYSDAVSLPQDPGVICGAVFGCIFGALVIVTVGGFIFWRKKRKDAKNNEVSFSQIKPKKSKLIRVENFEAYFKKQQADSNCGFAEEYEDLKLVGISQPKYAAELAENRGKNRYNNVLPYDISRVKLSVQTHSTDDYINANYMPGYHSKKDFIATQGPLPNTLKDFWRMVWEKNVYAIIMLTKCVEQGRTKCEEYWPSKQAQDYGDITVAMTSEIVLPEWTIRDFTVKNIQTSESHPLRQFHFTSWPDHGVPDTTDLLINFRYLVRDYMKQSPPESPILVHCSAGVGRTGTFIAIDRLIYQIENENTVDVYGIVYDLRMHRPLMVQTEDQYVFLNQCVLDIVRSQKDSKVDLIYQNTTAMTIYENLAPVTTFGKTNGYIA
The assay is described as follows: Inhibition of human PTPRJ (1019 to 1311 residues) expressed in Escherichia coli strain BL21(DE3) using DiFMUP as substrate preincubated for 10 mins followed by substrate addition and measured after 10 mins by fluorescence assay. Summed up:
as §1

Molecules are shown by their SMILES. Active and inactive are the calls of the source. The rule behind the calls is not given here.

Regarding `CC1=C(O)C(=O)C=C2C1=CC=C1[C@@]2(C)CC[C@@]2(C)[C@@H]3C[C@](C)(C(=O)O)CC[C@]3(C)CC[C@]12C` [CELASTROL], the outcome in assay [1] was Active. For the same molecule, the T1/2 in assay [2] came out at 31.9 min. For the same molecule, the IC50 is 4.1 µM in assay [3] and 111 µM in assay [4].
